Assay outcomes (PubChem)
TRPC6 inh – mouse TRPC6 channel inhibitors, primary screen, cell-based, HEK293, membrane potential dye | ACh-evoked depolarization; hits give low values | B-score at 10 µM | actives 1.1% (n = 310,000);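 active = B-score under library mean minus 3 SD, initial fluorescence not abnormally high, positive integrated signal ratio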;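 also: B-score derived from integrated fluorescence ratio over the kinetic read; more negative B-score means stronger inhibition of depolarization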
Target sequence (Q61143 whole entry, looked up): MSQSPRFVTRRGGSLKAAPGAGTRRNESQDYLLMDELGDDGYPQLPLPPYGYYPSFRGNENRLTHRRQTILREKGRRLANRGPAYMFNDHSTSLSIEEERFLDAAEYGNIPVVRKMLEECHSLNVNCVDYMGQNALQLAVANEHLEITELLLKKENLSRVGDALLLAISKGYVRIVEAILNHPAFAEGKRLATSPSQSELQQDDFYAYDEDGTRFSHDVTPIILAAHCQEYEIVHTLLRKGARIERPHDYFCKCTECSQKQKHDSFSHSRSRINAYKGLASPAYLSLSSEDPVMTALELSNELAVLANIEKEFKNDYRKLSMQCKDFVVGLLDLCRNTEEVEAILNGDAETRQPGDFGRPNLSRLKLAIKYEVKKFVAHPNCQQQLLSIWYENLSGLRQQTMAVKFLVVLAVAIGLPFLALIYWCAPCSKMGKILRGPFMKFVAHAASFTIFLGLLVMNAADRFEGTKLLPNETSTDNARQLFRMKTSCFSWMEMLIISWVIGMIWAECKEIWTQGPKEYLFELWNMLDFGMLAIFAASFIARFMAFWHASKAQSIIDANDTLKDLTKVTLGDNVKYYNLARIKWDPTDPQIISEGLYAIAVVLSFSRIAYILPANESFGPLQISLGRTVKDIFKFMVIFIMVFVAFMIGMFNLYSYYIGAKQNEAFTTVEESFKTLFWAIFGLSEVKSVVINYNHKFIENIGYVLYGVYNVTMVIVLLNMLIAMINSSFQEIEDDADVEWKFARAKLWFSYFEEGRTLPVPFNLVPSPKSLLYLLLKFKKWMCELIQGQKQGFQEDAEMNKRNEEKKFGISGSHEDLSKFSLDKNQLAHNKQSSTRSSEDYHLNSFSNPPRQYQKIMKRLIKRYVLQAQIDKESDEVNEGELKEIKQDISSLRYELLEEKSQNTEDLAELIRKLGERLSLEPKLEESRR
TRPC6 activator – mouse TRPC6 channel activators, primary screen, cell-based, HEK293, membrane potential dye; Short transient receptor potential channel 6 (Mus musculus), Q61143; HEK293-TRPC6 membrane potential dye fluorescence; hits give high values; B-score at 10 µM; actives 0.13% (n = 310,000); AID 2550, 2010;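 active = B-score of the integrated fluorescence ratio above library mean plus 3 SD, and starting fluorescence ratio within library mean plus 5 SD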;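 also: higher score means more depolarization so channel activation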
TRPC4 inh – inhibitors of mouse TRPC4 channel, primary screen, Fluo4 calcium, HEK293 TRPC4beta/mu-opioid cells; Short transient receptor potential channel 4 (Mus musculus), Q9QUQ5; DAMGO-evoked Fluo4 calcium flux; hits give low values; B-score at 10 µM; actives 0.39% (n = 300,000); AID 2247, 2010;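 active = B-score over 3 SD under the library average, no early fluorescence shift, positive overall ratio signal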
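test system = HEK293 cells with stable TRPC4beta plus mu-opioid receptor expression | detection = Fluo4 Ca2+ flux fluorescence | read-out = integrated fluorescence ratio relative to baseline, converted to per-well B score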
TRPC4 PAM – positive allosteric modulators of TRPC4, primary screen, cell-based, mouse TRPC4beta, HEK293 mu-opioid, Fluo-4 calcium; Short transient receptor potential channel 4 (Mus musculus), Q9QUQ5; DAMGO EC20, Fluo-4 Ca2+ flux; hits give high values; B-score at 10 µM; actives 0.42% (n = 310,000);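 active = B-score of calcium response area above 5 SD of library B-scores, with initial fluorescence ratio within 5 SD of library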;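 also: B-score of integrated fluorescence ratio over time as area under calcium response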
TRPC4 act – activators of mouse TRPC4 channel, primary screen, Fluo4 calcium, HEK293 TRPC4beta/mu-opioid cells; Short transient receptor potential channel 4 (Mus musculus), Q9QUQ5; Fluo4 calcium fluorescence; hits give high values; B-score at 10 µM; actives 0.49% (n = 310,000);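 active = B-score above 5 SD of library B-scores, and initial fluorescence ratio not above library mean plus 5 SD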;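 also: positive B-score marks a calcium rise read as TRPC4 activation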
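system = HEK293 cells stably co-expressing mouse TRPC4beta and mu-opioid receptor | schedule = Fluo4 dye loading 45 min at room temperature, 110 s recording | measure = B-scored integrated calcium fluorescence ratio | signal = Fluo4 calcium-sensitive dye fluorescence, kinetic, 1 Hz baseline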
Active calls of the source: *; i = inactive. In the library only some 2.3% were active in any assay of this set; here they are far more common.

SMILES	TRPC6 inh	TRPC6 activator	TRPC4 inh	TRPC4 PAM	TRPC4 act
CCOc1ccc(/C=N/n2c(COc3ccccc3)n[nH]c2=S)cc1OC	i	i	i	i	i
CCOC(=O)c1ccc(S(=O)(=O)Nc2cc(C(=O)O)ccc2Cl)cc1	i	i	i	i	i
Cc1cc(NC(=O)c2cc(-c3cccs3)nc3ccccc23)no1	i	i	-6*	i	i
CCCCOC(=O)c1ccc(NC(=S)NC(=O)c2ccco2)cc1	i	i	i	i	i
CC(C)CCn1c(N2CCN(c3cccc(Cl)c3)CC2)nc2c1c(=O)[nH]c(=O)n2C	i	i	i	16*	i
CCN1CCN(C(=O)/C=C/c2cccc(Cl)c2)CC1	i	i	i	i	i
Cc1ccc(OCCC(=O)OCC(=O)Nc2ccc3c(c2)OCO3)cc1	i	i	i	i	i
CN(Cc1ccccc1)C(=O)CSc1nnc(-c2ccco2)n1-c1ccccc1	i	i	-7*	i	i
CC1CC(C)CN(S(=O)(=O)c2ccc(C(=O)N(c3ccccn3)C3CCCCC3)cc2)C1 (stereo not given)	i	i	-6*	i	i
CCCCN(CC)CCCNC(=O)c1cc2cc3ccc(C)cc3nc2o1	i	i	i	16*	i
COc1ccc(CN(C(=O)c2snc(C(N)=O)c2N)C(CC(C)C)C(=O)NC2CCCCC2)cc1 (stereo not given)	i	i	-7*	i	i
Clc1ccc2nc(N3CCNCC3)nc(-c3ccccc3)c2c1	i	i	i	i	102*
CCN(CC)CCOC(=O)c1cccc(Cl)c1	i	i	i	i	i
CCCCN(C)CCNC(=O)C1CCN(S(=O)(=O)c2cccc3nsnc23)CC1	i	i	i	11*	i
CC1CCN(CCCNS(=O)(=O)c2cc(Br)cc3c2N(C(=O)C2CC2)CC3)CC1	i	i	i	i	105*
CC(C)(C)OC(=O)N1CCC(CNC(=O)Nc2ccccc2)CC1	i	i	i	i	i
Cn1c(N)c(C(=O)COC(=O)CNS(=O)(=O)c2ccc(Cl)c(Cl)c2)c(=O)n(C)c1=O	i	i	-6*	i	i
CCCC(=O)Nc1cc(C)c2c(=O)oc3ccccc3c2n1	i	i	i	i	i
COc1ccc(N(C(=O)c2ccc(S(=O)(=O)N3CCCC3)cc2)C2C=CS(=O)(=O)C2)cc1 (stereo not given)	i	i	i	i	i
CCCn1c(=O)c(C(=O)NCC2CCCO2)c(O)c2ccccc21 (stereo not given)	i	i	i	16*	i
Cc1c(Cl)cccc1NC(=S)NCc1cccn1C	i	i	-6*	i	i
CCOC(=O)N1CCC(N2Cc3cccc(C(=O)NCc4ccccc4OC)c3C2=O)CC1	-7.3*	i	i	i	i
CCOC(=O)c1c(NC(=O)c2cnn3c2NC(c2cccc(OC)c2)CC3C(F)(F)F)sc2c1CCCC2 (stereo not given)	i	i	i	i	i
CCOc1cc(/C=N/NC(=O)CN2CCCCC2)ccc1OCc1ccc(Cl)cc1	i	i	i	i	i
O=[N+]([O-])c1ccc(CN2CCN(c3nc4ccccc4s3)CC2)cc1	i	i	i	19*	i
SMILES	TRPC6 inh	TRPC6 activator	TRPC4 inh	TRPC4 PAM	TRPC4 act
CCOC(=O)C1=C(COc2ccccc2)NC(=O)NC1c1ccc(Cl)cc1 (stereo not given)	i	i	i	i	i
CCOCCCNC(=O)c1ccc2c(=O)n(CCCOCC)c(=S)[nH]c2c1	i	i	i	i	i
O=S(=O)(c1ccc(Cl)cc1Br)N1CCCCC1	i	i	i	17*	i
O=C(CCc1ccccc1)OCCOC(=O)CCc1ccccc1	i	i	i	i	i
COc1cc2c(C(=O)N3CCN(c4ccccc4F)CC3)cn(C)c(=O)c2cc1OC	i	i	i	i	i
O=C(c1cc(-c2ccccc2Cl)nc2ccccc12)N1CCC1	i	i	i	i	i
CC1=NN(C(=O)CSCc2ccccc2)C(O)(c2ccc(Cl)cc2)C1 (stereo not given)	i	i	i	i	i
COc1ccc(Cl)cc1NC(=O)NCC1CCN(Cc2cc(C)ccc2C)CC1	i	i	i	i	i
CCOc1ccccc1Nc1nnc(SCc2nnc(-c3cc(OC)c(OC)c(OC)c3)o2)s1	i	i	i	21*	i
COc1cc(CN2CCCC(C(=O)c3ccc4c5c(cccc35)CC4)C2)cc(OC)c1O (stereo not given)	i	i	i	i	44*
OC1(c2ccccc2)CCN(Cc2ccccc2)CC1	i	i	i	i	i
CCOc1nc(C)cc(C)c1S(=O)(=O)c1cccc(C)c1	i	i	i	19*	i
Cc1cccc(Nc2c([N+](=O)[O-])c(=O)oc3ccccc23)c1	i	i	i	i	i
O=C(OC(C(=O)NCC1CCCO1)c1ccc(F)cc1)c1cccs1 (stereo not given)	i	i	i	i	47*
Cc1ccc(C)c(S(=O)(=O)N2CCN(C(=O)Cn3[nH]c(=O)c4ccccc4c3=O)CC2)c1	i	i	i	i	i
Cc1onc(-c2ccccc2)c1C(=O)N1CCN(c2ccccc2F)CC1	i	i	i	i	i
COc1cc(/C=C2\SC(=S)N(NC(=O)c3ccccc3OC)C2=O)ccc1O	i	i	i	i	i
CN(C)CCCN(C(=O)c1ccc(S(=O)(=O)N2CCOCC2)cc1)c1nc2ccc(F)cc2s1	i	i	i	i	57*
Cc1cc(=O)oc2cc(NC(=S)NCc3ccccn3)ccc12	i	i	-6*	i	i
COc1cc(/C=N/Nc2ccccn2)ccc1O	i	i	i	i	i
CCOc1cc(CN2CCN(c3ccc(C(C)=O)cc3)CC2)ccc1OC	i	i	i	11*	i
